Measurements from ChEMBL document CHEMBL4118213, “Drug efficacy of novel 3-O-methoxy-4-halo disubstituted 5,7-dimethoxy chromans; evaluated via DNA gyrase inhibition, bacterial cell wall lesion and antibacterial prospective” (Bioorg Med Chem, 2018).
Values after ≈ are worked out from the molar mass of the structure shown. Active and inactive are the calls of the source. The calls are words filed in the database; no cut-off is given here.

Tests used:
DNA gyrase = DNA gyrase (Staphylococcus aureus, UniProt P0A0K8+P20831); test: Inhibition of Staphylococcus aureus DNA gyrase assessed as reduction in relaxation of pBR322 DNA by […] analysis; assay type: protein-complex assay
Outline: (§1)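 pBR322 DNA incubated with S. aureus DNA gyrase with or without compound (1.5 µg) and novobiocin as positive control. Products resolved by gel electrophoresis. IC50 from the dose–response curve; mean of duplicate or triplicate measurements.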

[1] = target: DNA gyrase (Staphylococcus aureus) (UniProt P0A0K8+P20831); test: Inhibition of Staphylococcus aureus DNA gyrase assessed as reduction in relaxation of pBR322 DNA at 1.5 ug by […] analysis relative to control; assay type: protein-complex assay; outline: as §1
Klebsiella pneumoniae = test: Antibacterial activity against Klebsiella pneumoniae MTCC 530; assay type: functional
Outline: (§2)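 MIC determined against six bacterial strains over a range of concentrations, with 1% DMSO as the untreated control and novobiocin as the standard. Values are averages of n = 5.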

Escherichia coli = test: Antibacterial activity against Escherichia coli MTCC 443; assay type: functional; outline: as §2
Pseudomonas aeruginosa = test: Antibacterial activity against Pseudomonas aeruginosa MTCC 424; assay type: functional; outline: as §2
Staphylococcus aureus = test: Antibacterial activity against Staphylococcus aureus MTCC 96; assay type: functional; outline: as §2
[2] = test system: Corynebacterium diphtheriae; test: Antibacterial activity against Corynebacterium diphtheriae MTCC 116; assay type: functional; outline: as §2
Streptococcus pyogenes = test: Antibacterial activity against Streptococcus pyogenes MTCC 442; assay type: functional; outline: as §2
[3] = test system: Corynebacterium diphtheriae; test: Antibacterial activity against Corynebacterium diphtheriae MTCC 116 assessed as cell wall degradation by measuring dead cells measured every 30 mins up to 180 mins by microscopic method; assay type: functional, organism-based
Outline: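 C. diphtheriae was grown overnight in Loeffler medium and examined after treatment. Dead cells/cell debris were estimated every 30 min until whole-culture death. Total and dead cell stains were applied for 1 h in the dark at room temperature, then fluorescence was read at Ex 490/Em 525 and Ex 536/Em 617 nm, in triplicate.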

Erythrocyte [4] = test: Hemolytic activity in human RBC assessed as mean absorbance (reference value: 0.1868 +/- 0.033); assay type: ADME, cell-based
Outline: (§3)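 Human red blood cell membrane stabilization tested at various concentrations (n = 4) in 96-well format, with distilled water taken as 100% hemolysis. Absorbance read-out; IC50 taken from the percentage inhibition versus concentration curve.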

Erythrocyte [5] = test: Hemolytic activity in human RBC assessed as membrane mortification by measuring […] stabilization by absorbance method relative to control; assay type: ADME, cell-based; set-up: concentration or dose not given beside the values; outline: as §3
Erythrocyte [6] = test: Hemolytic activity in human RBC assessed as membrane mortification by absorbance method; assay type: ADME, cell-based; outline: as §3
MCF10 = test: Cytotoxicity against human MCF10 cells after 8 hrs by MTT assay; assay type: cell-based; details: mcf10, 8 h
Outline: (§4)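 MTT assay on MCF-7 and MCF-10 cells (n = 4), with DMSO as control and doxorubicin as standard. Viability was read at several times after treatment and calculated as mean OD/control OD × 100%.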

MCF7 = test: Cytotoxicity against human MCF7 cells after 8 hrs by MTT assay; assay type: cell-based; details: for Activity: human, mcf7, 8 h; outline: as §4
[7] = Cytotoxicity against human MCF7 cells assessed as cell viability after 4 hrs by MTT assay relative to control; assay type: cell-based; set-up: concentration or dose not given beside the values; details: read-out: Activity; outline: as §4
[8] = Cytotoxicity against human MCF7 cells assessed as cell viability after 6 hrs by MTT assay relative to control; assay type: cell-based; set-up: concentration or dose not given beside the values; details: read-out: Activity; outline: as §4

| IC50 (DNA gyrase) [nM] | inhibition [1] [%] | MIC (Klebsiella pneumoniae) [µg/mL] | MIC (Escherichia coli) [µg/mL] | MIC (Pseudomonas aeruginosa) [µg/mL] | MIC (Staphylococcus aureus) [µg/mL] | MIC [2] [µg/mL] | MIC (Streptococcus pyogenes) [µg/mL] | Compound | Activity [3] | Activity (Erythrocyte [4]) | Activity (Erythrocyte [5]) [%] | IC50 (Erythrocyte [6]) [µg/mL] | Activity (MCF10) | Activity (MCF7) | viability at 4 h [7] [%] | viability at 6 h [8] [%] | IC50 (MCF7; Homo sapiens, MCF7, 8 h) [nM] |
| --- | --- | --- | --- | --- | --- | --- | --- | --- | --- | --- | --- | --- | --- | --- | --- | --- | --- |
| 1.86 to 24 | 78 to 94 | 0.92 (≈ 3.1 µM) | 0.84 (≈ 2.83 µM) | 1.01 (≈ 3.41 µM) | 0.64 (≈ 2.16 µM) | 0.9 (≈ 3.04 µM) | 1.02 (≈ 3.44 µM) | COc1cc(OC)c2c(c1C(C)=O)OC(C)(C)[C@@H](O)[C@H]2O | Active | 0.4046 | 88.52 | 0.0094 (≈ 0.0317 µM) |  |  |  |  |  |
| 1.86 to 24 | 78 to 94 | 1.99 (≈ 5.83 µM) | 2.13 (≈ 6.24 µM) | 3.12 (≈ 9.14 µM) | 0.99 (≈ 2.9 µM) | 1.08 (≈ 3.17 µM) | 2.04 (≈ 5.98 µM) | COc1c(Br)c(OC)c(C(C)=O)c2c1C=CC(C)(C)O2 | Active | 0.3634 | 86.16 | 0.124 (≈ 0.364 µM) |  |  |  |  |  |
|  |  | 0.5 to 0.75 (≈ 0.816 to 1.22 µM) | 4.94 to 5 (≈ 8.06 to 8.16 µM) | 1.75 to 100 (≈ 2.86 to 163 µM) | 0.78 to 0.92 (≈ 1.27 to 1.5 µM) | 1.32 (≈ 2.15 µM) | 3.24 (≈ 5.29 µM) | CO[C@@H]1[C@@H](OC(N)=O)[C@@H](O)[C@H](Oc2ccc3c(O)c(NC(=O)c4ccc(O)c(CC=C(C)C)c4)c(=O)oc3c2C)OC1(C)C [NOVOBIOCIN] |  |  |  |  |  |  |  |  |  |
| 1.86 to 24 | 78 to 94 |  |  |  |  |  |  | COc1cc(OC)c2c(c1C(C)=O)OC(C)(C)C(O)C2Br (configuration not stated) |  |  |  |  |  |  |  |  |  |
| 9.5 | 78 to 94 | 0.76 (≈ 2.43 µM) | 0.92 (≈ 2.95 µM) | 0.94 (≈ 3.01 µM) | 0.16 (≈ 0.512 µM) | 0.92 (≈ 2.95 µM) | 0.94 (≈ 3.01 µM) | COc1cc(OC)c2c(c1C(C)=O)OC(C)(C)C(OC)C2F (configuration not stated) | Active | 0.3947 | 85.15 | 0.0922 (≈ 0.295 µM) | Non-Toxic | Dose-dependent effect | 20 | 16 |  |
| 1.86 to 24 | 78 to 94 | 0.96 (≈ 2.92 µM) | 1 (≈ 3.04 µM) | 1.02 (≈ 3.1 µM) | 0.18 (≈ 0.547 µM) | 0.21 (≈ 0.639 µM) | 1.07 (≈ 3.25 µM) | COc1cc(OC)c2c(c1C(C)=O)OC(C)(C)C(OC)C2Cl (configuration not stated) | Active | 0.3659 | 86.37 | 0.222 (≈ 0.676 µM) |  |  |  |  |  |
| 7.5 | 78 to 94 | 0.9 (≈ 3.62 µM) | 0.88 (≈ 3.54 µM) | 1.02 (≈ 4.11 µM) | 0.1 (≈ 0.403 µM) | 0.82 (≈ 3.3 µM) | 1 (≈ 4.03 µM) | COc1cc(O)c2c(c1C(C)=O)OC(C)(C)C=C2 | Active | 0.4624 | 90.45 | 0.0182 (≈ 0.0733 µM) | Non-Toxic | Dose-dependent effect | 20 | 16 |  |
| 1.86 to 24 | 78 to 94 | 3.88 (≈ 13.1 µM) | 4.1 (≈ 13.8 µM) | 3.01 (≈ 10.2 µM) | 1.54 (≈ 5.2 µM) | 1.28 (≈ 4.32 µM) | 5.02 (≈ 16.9 µM) | COc1cc2c(c(OC)c1C(C)=O)[C@H](O)[C@H](O)C(C)(C)O2 | Active | 0.3611 | 80.88 | 1 (≈ 3.38 µM) |  |  |  |  |  |
| 2.5 | 94 | 0.64 (≈ 1.68 µM) | 0.64 (≈ 1.68 µM) | 0.84 (≈ 2.21 µM) | 0.02 (≈ 0.0526 µM) | 0.04 (≈ 0.105 µM) | 0.83 (≈ 2.18 µM) | COc1cc(OS(=O)(=O)C(F)(F)F)c2c(c1C(C)=O)OC(C)(C)C=C2 | Active | 0.4852 | 98.84 | 0.0012 (≈ 0.00316 µM) | Non-Toxic |  | 20 | 16 | 10 |
| 10 | 78 to 94 | 2.18 (≈ 7.36 µM) | 2.24 (≈ 7.56 µM) | 4.52 (≈ 15.3 µM) | 0.92 (≈ 3.1 µM) | 0.99 (≈ 3.34 µM) | 2.85 (≈ 9.62 µM) | COc1cc(OC)c2c(c1C(C)=O)OC(C)(C)[C@H](O)[C@@H]2O | Active | 0.3888 | 85.31 | 0.88 (≈ 2.97 µM) | Non-Toxic | Dose-dependent effect | 20 | 16 |  |
| 3.5 | 90 | 0.72 (≈ 2.29 µM) | 0.68 (≈ 2.16 µM) | 0.87 (≈ 2.76 µM) | 0.08 (≈ 0.254 µM) | 0.68 (≈ 2.16 µM) | 0.87 (≈ 2.76 µM) | COc1cc(O)c2c(c1C(C)=O)OC(C)(C)C(OC)C2Cl (configuration not stated) | Active | 0.4242 | 93.25 | 0.0102 (≈ 0.0324 µM) | Non-Toxic | Dose-dependent effect | 20 | 16 |  |
| 1.86 to 24 | 78 to 94 | 2.24 (≈ 8.48 µM) | 0.99 (≈ 3.75 µM) | 1.67 (≈ 6.32 µM) | 1 (≈ 3.78 µM) | 1.02 (≈ 3.86 µM) | 3.12 (≈ 11.8 µM) | COc1cc2c(c(O)c1C(C)=O)C(=O)CC(C)(C)O2 | Active | 0.3841 | 80.65 | 1.24 (≈ 4.69 µM) |  |  |  |  |  |
|  |  |  |  |  |  |  |  | COc1ccc2c(c1)c(CC(=O)O)c(C)n2C(=O)c1ccc(Cl)cc1 [INDOMETHACIN] |  | 0.3834 | 85.64 | 0.086 (≈ 0.24 µM) |  |  |  |  |  |

| Compound | IC50 (DNA gyrase) [nM] | inhibition [1] [%] | MIC (Klebsiella pneumoniae) [µg/mL] | MIC (Escherichia coli) [µg/mL] | MIC (Pseudomonas aeruginosa) [µg/mL] | MIC (Staphylococcus aureus) [µg/mL] | MIC [2] [µg/mL] | MIC (Streptococcus pyogenes) [µg/mL] | Activity [3] | Activity (Erythrocyte [4]) | Activity (Erythrocyte [5]) [%] | IC50 (Erythrocyte [6]) [µg/mL] | Activity (MCF10) | Activity (MCF7) | viability at 4 h [7] [%] | viability at 6 h [8] [%] | IC50 (MCF7; Homo sapiens, MCF7, 8 h) [nM] |
| --- | --- | --- | --- | --- | --- | --- | --- | --- | --- | --- | --- | --- | --- | --- | --- | --- | --- |
| CO[C@@H]1[C@@H](OC(=O)c2ccc(C)[nH]2)[C@@H](O)[C@H](Oc2ccc3c(O)c(NC(=O)c4ccc(O)c(CC=C(C)C)c4)c(=O)oc3c2Cl)OC1(C)C |  | 86 |  |  |  |  |  |  |  |  |  |  |  |  |  |  |  |
